According to ChEMBL document CHEMBL3797175, “Discovery of 6-(difluoro(6-(4-fluorophenyl)-[1,2,4]triazolo[4,3-b][1,2,4]triazin-3-yl)methyl)quinoline as a highly potent and selective c-Met inhibitor” (Eur J Med Chem, 2016):
Calls of active or inactive are those of the source. The rule behind the calls is not given here.

What was measured:
NCI-H358 = experiment: Antiproliferative activity against human NCI-H358 cells after 72 hrs by SRB or MTT assay; assay type: functional, cell-based; details: NCI-H358, 72 h
Procedure, shortened: (§1)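 Cells seeded, exposed next day to a range of concentrations for 72 h. Growth read by sulforhodamine B or MTT. IC50 from four-parameter concentration-response fit. Each concentration tested at least in triplicate, with at least 2 experiments.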

[1] = Selectivity ratio of IC50 for human SPCA1 cells to IC50 for human MKN45 cells; assay type: ADME, cell-based; details: SPCA1 cells versus MKN45 cells
[2] = molecular target: Tyrosine-protein kinase Mer (Homo sapiens) (UniProt Q12866); details: 1000 nM
[3] = molecular target: Tyrosine-protein kinase receptor UFO (Homo sapiens, UniProt P30530); experiment: Inhibition of recombinant AXL (unknown origin) using poly (Glu, Tyr) 4:1 as substrate incubated for 60 mins by ELISA
[4] = Selectivity ratio of IC50 for human U87MG cells to IC50 for human MKN45 cells; assay type: ADME, cell-based; details: u-87mg atcc
[5] = molecular target: T1, Hepatocyte growth factor receptor (Homo sapiens, UniProt P08581); experiment: Inhibition of c-Met phosphorylation at Tyrosine 1234 in human EBC1 cells at 10 nM after 1 hr by Western blot analysis; assay type: cell-based
Procedure, shortened: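 EBC-1 or MKN45 cells treated with compound 1 h at 37 °C without HGF, then lysed in 1× SDS sample buffer. Lysates run on 10% SDS-PAGE and transferred to nitrocellulose. Probed with antibodies to c-Met, phospho-c-Met, phospho-ERK1/2, phospho-AKT, AKT and GAPDH, then HRP secondary. ECL detection.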

[6] = Selectivity ratio of IC50 for human SPCA4 cells to IC50 for mouse BAF3 cells expressing TPR-MET; assay type: ADME, cell-based; details: SPCA4 cells versus BAF3 cells expressing TPR-MET
[7] = molecular target: Hepatocyte growth factor receptor (Canis lupus familiaris) (UniProt Q75ZY9); experiment: Inhibition of c-Met in MDCK cells assessed as inhibition of HGF-induced cell scattering after 24 hrs by crystal violet staining based microscopic analysis
Procedure, shortened: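 MDCK cells, 1.5×10^3 per well, grown overnight, then given increasing compound concentrations plus HGF (100 ng/mL). Incubated 24 h at 37 °C, 5% CO2. Fixed in 4% paraformaldehyde 15 min, stained with 0.2% crystal violet and imaged by microscopy. Three independent experiments.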

NCI-H292 = experiment: Antiproliferative activity against human NCI-H292 cells after 72 hrs by SRB or MTT assay; assay type: functional, cell-based; details: NCI-H292, 72 h; procedure, shortened: as §1
NCI-H661 = experiment: Antiproliferative activity against human NCI-H661 cells after 72 hrs by SRB or MTT assay; assay type: functional, cell-based; details: NCI-H661, 72 h; procedure, shortened: as §1
[8] = Selectivity ratio of IC50 for human BGC823 cells to IC50 for human MKN45 cells; assay type: ADME, cell-based; details: bgc-823
Procedure, shortened: (§2)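 Both IC50s in each ratio come from one proliferation assay. Cells were seeded and exposed the next day to a range of concentrations for 72 h, then read by SRB or MTT. IC50s were fitted by four-parameter concentration–response, with each concentration at least in triplicate and at least 2 experiments. BaF3/TPR-Met is murine pre-B BaF3 transfected with TPR-MET and puromycin-selected.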

[9] = Selectivity ratio of IC50 for human NCI-H358 cells to IC50 for human EBC1 cells; assay type: ADME, cell-based; procedure, shortened: as §2
[10] = Selectivity ratio of IC50 for human NCI-H661 cells to IC50 for human EBC1 cells; assay type: ADME, cell-based; procedure, shortened: as §2
[11] = Selectivity ratio of IC50 for human NCI-H1299 cells to IC50 for human MKN45 cells; assay type: ADME, cell-based; procedure, shortened: as §2
[12] = molecular target: Proto-oncogene tyrosine-protein kinase receptor Ret (Homo sapiens) (UniProt P07949); experiment: Inhibition of recombinant RET (unknown origin) using poly (Glu, Tyr) 4:1 as substrate at 1000 nM incubated for 60 mins by ELISA relative to control
Procedure, shortened: (§3)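 Recombinant tyrosine kinases assayed on wells precoated with poly(Glu,Tyr)4:1 (20 µg/mL). ATP 10 µmol/L in HEPES pH 7.4 buffer with MgCl2, MnCl2, Na3VO4 and DTT; compound in 1% DMSO, 1% DMSO as control. Reaction 60 min at 37 °C. Phosphotyrosine detected with PY99 and HRP anti-mouse, o-phenylenediamine, A490. Inhibition % relative to control; two experiments.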

[13] = Antitumor activity against human MKN45 cells xenografted in athymic nude mouse assessed as tumor growth inhibition at 25 mg/kg, po bid for 21 days measured twice a week during compound dosing relative to control; assay type: functional; details: MKN-45, po, 504 h, read-out: TGI
Procedure, shortened: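 Nude mice bearing s.c. tumours. Cells were first grown s.c. to 700–800 mm³, then 1.5 mm³ fragments were transplanted s.c. into the right flank. Mice were randomised at 100–200 mm³ (n=6 treated, n=12 vehicle) and dosed orally twice daily for 21 days. Caliper measurement twice weekly; TV = length×width²/2. TGI taken on the final day versus vehicle; Student's t test.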

[14] = molecular target: Tyrosine-protein kinase receptor TYRO3 (Homo sapiens) (UniProt Q06418); experiment: Inhibition of recombinant TYRO3 (unknown origin) using poly (Glu, Tyr) 4:1 as substrate at 1000 nM incubated for 60 mins by ELISA relative to control; procedure, shortened: as §3
[15] = Selectivity ratio of IC50 for human NCI-H460 cells to IC50 for mouse BAF3 cells expressing TPR-MET; assay type: ADME, cell-based; procedure, shortened: as §2
[16] = Selectivity ratio of IC50 for human U87MG cells to IC50 for mouse BAF3 cells expressing TPR-MET; assay type: ADME, cell-based
[17] = molecular target: Insulin-like growth factor 1 receptor (Homo sapiens) (UniProt P08069); experiment: Inhibition of recombinant IGF1R (unknown origin) using poly (Glu, Tyr) 4:1 as substrate at 1000 nM incubated for 60 mins by ELISA relative to control; procedure, shortened: as §3
[18] = molecular target: T1, Hepatocyte growth factor receptor; experiment: Inhibition of c-Met in HGF stimulated human U87MG cells assessed as reduction in ERK phosphorylation at Threonine 202 at 10 nM after 1 hr by Western blot analysis; assay type: cell-based; details: U-87MG ATCC
Procedure, shortened: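 U87MG cells serum-starved 24 h, treated 1 h at 37 °C, then stimulated with HGF 100 ng/mL for 15 min. Lysed in SDS buffer, run on 10% SDS-PAGE and immunoblotted for phospho-ERK1/2 and phospho-AKT; ECL detection.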

NCI-H460 = experiment: Antiproliferative activity against human NCI-H460 cells after 72 hrs by SRB or MTT assay; assay type: functional, cell-based; details: NCI-H460, 72 h; procedure, shortened: as §1
[19] = Selectivity ratio of IC50 for human MDA-MB-231 cells to IC50 for human EBC1 cells; assay type: ADME, cell-based; procedure, shortened: as §2
[20] = Selectivity ratio of IC50 for human NCI-H226 cells to IC50 for mouse BAF3 cells expressing TPR-MET; assay type: ADME, cell-based; procedure, shortened: as §2
[21] = Selectivity ratio of IC50 for human 786-0 cells to IC50 for human EBC1 cells; assay type: ADME, cell-based; procedure, shortened: as §2

T1 sequence (P08581 whole entry): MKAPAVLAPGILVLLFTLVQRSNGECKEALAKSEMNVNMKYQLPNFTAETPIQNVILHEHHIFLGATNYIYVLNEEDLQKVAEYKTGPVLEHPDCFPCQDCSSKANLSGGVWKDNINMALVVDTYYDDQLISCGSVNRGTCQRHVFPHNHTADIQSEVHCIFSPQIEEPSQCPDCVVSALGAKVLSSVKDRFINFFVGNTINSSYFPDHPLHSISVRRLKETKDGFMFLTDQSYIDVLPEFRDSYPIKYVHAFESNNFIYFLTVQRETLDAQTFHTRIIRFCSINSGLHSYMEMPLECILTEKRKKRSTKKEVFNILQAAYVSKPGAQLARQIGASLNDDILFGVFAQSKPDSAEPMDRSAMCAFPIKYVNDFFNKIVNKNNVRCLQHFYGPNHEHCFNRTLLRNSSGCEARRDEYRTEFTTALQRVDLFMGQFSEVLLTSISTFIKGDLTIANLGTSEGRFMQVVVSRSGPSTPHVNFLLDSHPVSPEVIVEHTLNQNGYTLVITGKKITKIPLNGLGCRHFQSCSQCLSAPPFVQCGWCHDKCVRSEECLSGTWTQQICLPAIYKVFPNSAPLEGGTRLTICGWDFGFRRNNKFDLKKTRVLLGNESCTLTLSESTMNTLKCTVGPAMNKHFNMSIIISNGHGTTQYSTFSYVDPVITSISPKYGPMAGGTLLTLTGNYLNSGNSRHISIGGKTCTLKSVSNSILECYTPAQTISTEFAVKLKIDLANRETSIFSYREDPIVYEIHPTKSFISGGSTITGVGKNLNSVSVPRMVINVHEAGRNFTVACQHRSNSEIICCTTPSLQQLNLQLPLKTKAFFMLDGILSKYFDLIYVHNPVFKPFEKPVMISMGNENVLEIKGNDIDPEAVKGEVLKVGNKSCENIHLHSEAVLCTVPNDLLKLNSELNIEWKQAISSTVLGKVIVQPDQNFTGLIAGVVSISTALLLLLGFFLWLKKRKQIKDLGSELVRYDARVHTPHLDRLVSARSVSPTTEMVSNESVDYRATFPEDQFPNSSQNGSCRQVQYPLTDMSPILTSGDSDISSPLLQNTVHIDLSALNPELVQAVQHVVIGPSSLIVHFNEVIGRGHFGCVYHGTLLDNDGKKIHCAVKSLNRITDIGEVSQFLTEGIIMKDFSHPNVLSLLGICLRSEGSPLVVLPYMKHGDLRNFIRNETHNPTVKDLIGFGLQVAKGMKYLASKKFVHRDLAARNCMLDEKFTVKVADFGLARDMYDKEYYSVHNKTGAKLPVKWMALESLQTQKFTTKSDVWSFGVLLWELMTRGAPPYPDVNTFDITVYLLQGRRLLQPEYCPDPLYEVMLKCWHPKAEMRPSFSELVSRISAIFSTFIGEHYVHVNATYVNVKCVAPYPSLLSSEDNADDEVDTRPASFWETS
Tyrosine-protein kinase receptor UFO, sequence (P30530 whole entry): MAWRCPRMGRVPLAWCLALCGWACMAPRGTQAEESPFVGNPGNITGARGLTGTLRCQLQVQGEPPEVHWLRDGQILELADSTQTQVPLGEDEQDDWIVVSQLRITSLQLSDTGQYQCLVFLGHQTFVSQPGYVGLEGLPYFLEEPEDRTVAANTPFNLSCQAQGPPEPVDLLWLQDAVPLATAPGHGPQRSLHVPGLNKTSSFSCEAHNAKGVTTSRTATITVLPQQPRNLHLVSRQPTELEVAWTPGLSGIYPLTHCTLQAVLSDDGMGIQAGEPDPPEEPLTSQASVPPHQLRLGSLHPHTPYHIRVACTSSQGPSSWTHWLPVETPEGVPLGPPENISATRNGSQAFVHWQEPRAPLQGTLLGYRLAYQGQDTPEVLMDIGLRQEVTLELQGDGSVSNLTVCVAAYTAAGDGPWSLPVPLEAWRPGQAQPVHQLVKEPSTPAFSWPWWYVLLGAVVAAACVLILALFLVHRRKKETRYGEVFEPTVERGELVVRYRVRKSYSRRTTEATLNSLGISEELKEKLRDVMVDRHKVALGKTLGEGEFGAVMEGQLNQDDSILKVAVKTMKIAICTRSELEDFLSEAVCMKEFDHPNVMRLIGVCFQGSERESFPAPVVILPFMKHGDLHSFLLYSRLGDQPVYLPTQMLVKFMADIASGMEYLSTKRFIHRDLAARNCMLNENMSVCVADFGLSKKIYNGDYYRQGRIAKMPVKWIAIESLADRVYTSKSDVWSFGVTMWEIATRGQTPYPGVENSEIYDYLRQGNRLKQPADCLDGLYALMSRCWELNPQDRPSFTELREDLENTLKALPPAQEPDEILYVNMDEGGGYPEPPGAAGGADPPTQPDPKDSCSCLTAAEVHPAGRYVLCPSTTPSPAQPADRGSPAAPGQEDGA
Hepatocyte growth factor receptor (Canis lupus familiaris), sequence (Q75ZY9 whole entry): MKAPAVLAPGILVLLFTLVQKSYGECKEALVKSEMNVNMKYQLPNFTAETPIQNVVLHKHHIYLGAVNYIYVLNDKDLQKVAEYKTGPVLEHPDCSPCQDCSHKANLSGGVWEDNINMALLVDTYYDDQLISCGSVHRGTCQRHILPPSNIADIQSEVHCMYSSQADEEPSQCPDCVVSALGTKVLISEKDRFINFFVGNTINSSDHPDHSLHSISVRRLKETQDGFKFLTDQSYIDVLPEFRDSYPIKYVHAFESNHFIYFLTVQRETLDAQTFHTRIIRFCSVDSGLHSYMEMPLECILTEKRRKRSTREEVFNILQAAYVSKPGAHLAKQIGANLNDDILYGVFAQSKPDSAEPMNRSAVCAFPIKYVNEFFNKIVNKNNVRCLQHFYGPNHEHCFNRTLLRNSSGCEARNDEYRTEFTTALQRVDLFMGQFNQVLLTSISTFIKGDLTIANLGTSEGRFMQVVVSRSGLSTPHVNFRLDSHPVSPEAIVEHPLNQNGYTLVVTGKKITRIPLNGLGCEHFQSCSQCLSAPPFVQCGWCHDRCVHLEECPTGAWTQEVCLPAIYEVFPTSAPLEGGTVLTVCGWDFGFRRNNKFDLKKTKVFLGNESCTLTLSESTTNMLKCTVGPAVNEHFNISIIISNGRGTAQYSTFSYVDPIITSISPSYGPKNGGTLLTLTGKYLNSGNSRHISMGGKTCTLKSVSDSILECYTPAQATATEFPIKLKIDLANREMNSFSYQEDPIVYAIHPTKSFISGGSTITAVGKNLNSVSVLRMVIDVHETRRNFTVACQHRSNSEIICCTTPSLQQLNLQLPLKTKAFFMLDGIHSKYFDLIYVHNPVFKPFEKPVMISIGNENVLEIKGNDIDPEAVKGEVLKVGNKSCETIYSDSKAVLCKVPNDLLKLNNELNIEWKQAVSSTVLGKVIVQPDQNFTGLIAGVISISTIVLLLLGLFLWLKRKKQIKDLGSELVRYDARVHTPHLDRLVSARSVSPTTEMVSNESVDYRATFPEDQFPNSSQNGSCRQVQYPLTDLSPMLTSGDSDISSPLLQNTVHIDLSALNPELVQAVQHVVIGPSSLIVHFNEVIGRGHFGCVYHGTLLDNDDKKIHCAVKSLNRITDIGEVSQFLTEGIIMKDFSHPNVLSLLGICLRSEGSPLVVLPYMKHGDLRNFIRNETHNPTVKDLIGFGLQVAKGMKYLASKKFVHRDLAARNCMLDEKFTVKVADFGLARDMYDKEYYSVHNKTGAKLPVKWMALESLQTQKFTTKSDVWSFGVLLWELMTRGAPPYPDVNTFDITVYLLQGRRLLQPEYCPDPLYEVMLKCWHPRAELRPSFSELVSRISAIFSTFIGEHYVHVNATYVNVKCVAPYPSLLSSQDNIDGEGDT
Tyrosine-protein kinase Mer (Homo sapiens), sequence (Q12866 whole entry): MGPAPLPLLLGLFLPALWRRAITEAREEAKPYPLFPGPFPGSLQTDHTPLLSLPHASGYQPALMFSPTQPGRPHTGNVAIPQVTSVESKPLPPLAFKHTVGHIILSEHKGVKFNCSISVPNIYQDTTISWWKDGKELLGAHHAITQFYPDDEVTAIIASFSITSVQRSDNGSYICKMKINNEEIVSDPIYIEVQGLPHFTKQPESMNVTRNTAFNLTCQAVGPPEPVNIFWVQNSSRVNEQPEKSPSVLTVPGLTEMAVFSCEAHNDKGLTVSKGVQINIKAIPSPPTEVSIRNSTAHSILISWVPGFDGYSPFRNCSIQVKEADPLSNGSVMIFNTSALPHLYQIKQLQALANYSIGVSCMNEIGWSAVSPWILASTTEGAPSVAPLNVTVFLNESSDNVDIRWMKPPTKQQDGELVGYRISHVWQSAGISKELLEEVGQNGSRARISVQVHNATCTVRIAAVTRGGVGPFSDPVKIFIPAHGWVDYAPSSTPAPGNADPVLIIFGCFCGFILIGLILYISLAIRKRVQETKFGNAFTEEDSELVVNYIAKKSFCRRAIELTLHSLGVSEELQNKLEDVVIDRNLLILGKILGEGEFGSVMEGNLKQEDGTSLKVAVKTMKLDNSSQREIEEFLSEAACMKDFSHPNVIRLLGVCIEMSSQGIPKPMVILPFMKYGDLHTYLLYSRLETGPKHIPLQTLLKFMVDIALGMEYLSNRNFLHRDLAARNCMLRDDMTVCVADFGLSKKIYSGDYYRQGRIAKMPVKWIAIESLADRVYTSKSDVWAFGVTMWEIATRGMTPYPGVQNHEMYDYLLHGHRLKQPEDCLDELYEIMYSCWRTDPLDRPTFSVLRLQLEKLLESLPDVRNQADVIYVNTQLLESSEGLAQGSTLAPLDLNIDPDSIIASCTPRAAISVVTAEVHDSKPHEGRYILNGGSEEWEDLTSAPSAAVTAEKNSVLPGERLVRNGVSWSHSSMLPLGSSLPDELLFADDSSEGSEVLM

What does the source list for `Fc1ccc(-c2cnc3nnc(C(F)(F)c4ccc5ncccc5c4)n3n2)cc1`?
IC50 (NCI-H358): > 10 µM; selectivity ratio [1]: > 10000; inhibition [2]: 13.5%; IC50 [3]: > 1 µM; Ratio IC50 [4]: 10000; inhibition [5]: Active; selectivity ratio [6]: > 10000; inhibition [7]: Dose-dependent effect; IC50 (NCI-H292): > 10 µM; IC50 (NCI-H661): > 10 µM; Ratio IC50 [8]: > 10000; Ratio IC50 [9]: 10000; Ratio IC50 [10]: 10000; Ratio IC50 [11]: 10000; inhibition [12]: 29.9%; inhibition in vivo at 25 mg/kg [13]: 96.5%; inhibition [14]: 10.1%; Ratio IC50 [15]: 10000; Ratio IC50 [16]: 10000; inhibition [17]: 0.4%; inhibition [18]: Active; IC50 (NCI-H460): > 10 µM; Ratio IC50 [19]: > 10000; Ratio IC50 [20]: 10000; Ratio IC50 [21]: 10000
